The results in this text go back to PubChem BioAssay.

Unmarked numbers belong to inactive results. Activity calls are given as the source filed them.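 The calls were made as follows, unless noted: active = viability at or below 30% in both replicate assays; inconclusive = viability at or below 30% in just one of the two assays; inactive = the rest.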

One experiment is described as follows: reduced viability of SK-BR-3 breast cancer cells – cell-based, 24 h, human, pilot screen (AID 572;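 active = viability at or below 10% of carrier control in both of two separate runs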;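 also: compound exposure lasted between 18 and 24 h rather than exactly 24 h; 100% = carrier-treated control wells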). To be noted: SK-BR-3 viability, CellTiter-Glo luminescence, at 10 µM, stronger effect = lower value.
For `Cc1ccc(C)c(-n2c(Cc3cc(=O)[nH]c(=O)[nH]3)nnc2SCC(=O)NCc2ccco2)c1`, the viability was 131%.
On the same count and under the same terms, the same measure for `Cn1c(C(=O)NCCC2=CCCCC2)cc2c(=O)n3ccccc3nc21`: 88%; for `O=C1CCC(c2ccccc2)N1C(=O)c1cccnc1` (stereo not given): 129%.
As for `Cc1ccc(-n2nnnc2SCC(=O)N2CCc3ccccc3C2)cc1`, the viability was 113%.
Regarding `COC(=O)c1oc2ccc(OC)cc2c1N`, the viability is 107%.
In the case of `O=C(C1CCC(CNS(=O)(=O)c2cccc3cccnc23)CC1)N1CCCC1` (stereo not given), the viability was 98.5%.
On the same count and under the same terms, under `FC(F)(F)C(F)(F)C(F)(F)c1nnc2ccc(N3CCOCC3)nn12` stands 97.5%.

Another experiment is described as follows: HUVEC growth inhibition – cell-based, human, primary screen (AID 575).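 Also: 100% = median of untreated cell wells with 0.1% DMSO on each plate.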 As to conditions: HUVEC proliferation, CellTiter-Glo luminescence, 72 h; at 10 µM; stronger effect = lower value. In outline:
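Test system – primary HUVEC, no more than 12 passages · Dosing – one dose, 10 µM final, 0.1% DMSO · Times – 72 h treatment at 37 °C · Measured by – ATP-based CellTiter-Glo luminescent read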
For `CC(C)(C)OC(=O)N1CC=C2C(C#N)=C(N)C(C#N)(C#N)[C@H](c3cccnc3)[C@H]2C1`, the viability was 81.1%.
Regarding `COc1cccc(N(C(=O)c2ccco2)C(C(=O)NC2CCCC2)c2ccc(N(C)C)cc2)c1` (stereo not given), the viability is 97.5%.
On the same count and under the same terms, the same measure for `CCOC(=O)C1(C(=O)OCC)C(c2ccccc2)CC(O)N1C(C)=O` (stereo not given): 89.1%; for `Cc1cccc(NC(=O)c2cnc3sccn3c2=O)n1`: 95.8%; for `CCCn1c(SCC(=O)Nc2nnc(-c3ccccc3)s2)nnc1-c1ccccn1`: 84.6%.
On the same count and under the same terms, under `COc1ccc(-c2c3c(=O)n(C)c(=O)n(C)c3cn2-c2cccc(OC)c2)cc1` stands 95.9%; under `CCOC(=O)C1CCN(Cc2ccc(C(=O)OC)cc2)CC1`, 87%.
The same measure, in the same setting: under `O=C1c2ccccc2C(Nc2ccc3c(c2)OCCO3)N1Cc1ccco1` (stereo not given) stands 87.7%; under `COc1cc(/C=N/n2c(C)nnc2C)cc(OC)c1OC`, 105%; under `Cc1cccc(N(C)C(=O)c2cc3cc4ccc(C)cc4nc3o2)c1`, 57.1%.
Take `Cc1cc(NC(=O)CSc2nccn2-c2ccc(Cl)cc2)no1`: the viability was 111%.
Same read-out and setting: the same measure for `Cc1ccc2[nH]c(=O)c(CN(CCCO)S(=O)(=O)c3c(C)ccc4nsnc34)cc2c1`: 95.1%.
In the case of `Cc1ccc(S(=O)(=O)C2(C(=O)N3CCCCCC3)CC2)cc1`, the viability is 93.8%.
Regarding `COc1cc(CN2CCSCC2)cc(OC)c1OC`, the viability was 88.8%.
Still for that read-out and setting: the same measure for `CCOc1ccc(-c2nc(S(=O)(=O)c3ccccc3)c(NCc3cccnc3)o2)cc1`: 94.2%; for `CC(=O)Nc1ccc(NS(=O)(=O)c2ccc(Cl)c(C(=O)O)c2)cc1`: 100%; for `CC(=O)CCc1ccc(OCCCCn2cncn2)cc1`: 98.2%.
Regarding `CCCC(=O)Nc1ccc(NC(=O)c2ccccc2OC)cn1`, the viability was 100%.
On the same count and under the same terms, the same measure for `CCOC(=O)c1[nH]c(C)c(C(=O)Nc2ccccc2F)c1C`: 61.8%.
`COc1ccccc1C(=O)N1CCN(CCc2ccccc2)CC1`: the viability was 88.2%.
Turning to `CCN1CCN(c2c(Cl)cccc2NC(=O)c2ccc3c(c2)OCCO3)CC1`, the viability was 95.2%.
With `COc1ccccc1NS(=O)(=O)c1ccc(OC)c(OC)c1`, the viability is 91.6%.
Turning to `CN(C(=O)c1ccc(S(=O)(=O)NC2CCCC2)cc1)C1CCCCC1`, the viability was 103%.
For the molecule `C/C(N)=C(/C#N)C(=O)COC(=O)c1cc(S(=O)(=O)N2CCCCC2)ccc1C`, the viability was 82.2%.
In the case of `CC(=O)Nc1ccc(-c2cc3ccccc3o2)cc1`, the viability is 82.4%.
In the case of `CCN(CC)S(=O)(=O)c1ccc2oc(C(=O)O)c(C)c2c1`, the viability is 102%.
With `CCn1c(=O)cc(SCC(=O)Nc2ccc3c(c2)OCO3)c2ccccc21`, the viability was 64.1%.
The same measure, in the same setting: under `CN(C(=O)c1ccncc1)C1CC(C)(C)N(O)C(C)(C)C1` stands 87.7%.
On the same count and under the same terms, under `CCCC(=O)Nc1ccccc1NC(=O)CN(C)S(=O)(=O)c1ccc(C)cc1` stands 103%; under `Cn1c(=O)cc(OCC(=O)NCCCN2CCN(Cc3ccccc3)CC2)c2ccccc21`, 81.3%; under `CCNC(=O)C1CC(=O)N(Cc2ccc3c(c2)OCO3)C(=Nc2ccc(OCC)cc2)S1` (stereo not given), 48.6%.
The same measure, in the same setting: the same measure for `Cc1cc(-c2ccccc2)nc2cc(C(N)=O)nn12`: 101%; for `Cc1ccc(C)c(-n2c(Cc3cc(=O)[nH]c(=O)[nH]3)nnc2SCC(=O)NCc2ccco2)c1`: 100%.
With `Cn1c(C(=O)NCCC2=CCCCC2)cc2c(=O)n3ccccc3nc21`, the viability was 95.5%.
The same measure, in the same setting: the same measure for `O=C1CCC(c2ccccc2)N1C(=O)c1cccnc1` (stereo not given): 105%; for `Cc1ccc(-n2nnnc2SCC(=O)N2CCc3ccccc3C2)cc1`: 99.9%; for `COC(=O)c1oc2ccc(OC)cc2c1N`: 82.4%.
In the case of `O=C(C1CCC(CNS(=O)(=O)c2cccc3cccnc23)CC1)N1CCCC1` (stereo not given), the viability is 99.9%.
`FC(F)(F)C(F)(F)C(F)(F)c1nnc2ccc(N3CCOCC3)nn12`: the viability was 84.8%.

The nature of another experiment: H69AR cell proliferation blockers – human, duplicate replicates, primary screen (AID 580;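 active = viability at or under a set limit in both replicates, limit being median viability minus 3 SD, cut at about 48% in these data, passing the limit was not always enough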;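 also: 100% = mean luminescence of untreated wells and 0% = no signal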). As to conditions: H69AR lung tumor cells viability, ATP luminescence, 72 h; at 10 µM; stronger effect = lower value.
Turning to `CC(C)(C)OC(=O)N1CC=C2C(C#N)=C(N)C(C#N)(C#N)[C@H](c3cccnc3)[C@H]2C1`, the viability is 86.3%.
With `COc1cccc(N(C(=O)c2ccco2)C(C(=O)NC2CCCC2)c2ccc(N(C)C)cc2)c1` (stereo not given), the viability was 91.8%.
Still for that read-out and setting: under `CCOC(=O)C1(C(=O)OCC)C(c2ccccc2)CC(O)N1C(C)=O` (stereo not given) stands 86.2%.
Same read-out and setting: under `Cc1cccc(NC(=O)c2cnc3sccn3c2=O)n1` stands 100%; under `CCCn1c(SCC(=O)Nc2nnc(-c3ccccc3)s2)nnc1-c1ccccn1`, 102%; under `COc1ccc(-c2c3c(=O)n(C)c(=O)n(C)c3cn2-c2cccc(OC)c2)cc1`, 89.7%.
In the case of `CCOC(=O)C1CCN(Cc2ccc(C(=O)OC)cc2)CC1`, the viability was 87.4%.
Still for that read-out and setting: the same measure for `O=C1c2ccccc2C(Nc2ccc3c(c2)OCCO3)N1Cc1ccco1` (stereo not given): 80.7%; for `COc1cc(/C=N/n2c(C)nnc2C)cc(OC)c1OC`: 103%; for `Cc1cccc(N(C)C(=O)c2cc3cc4ccc(C)cc4nc3o2)c1`: 12% (active).
On the same count and under the same terms, the same measure for `Cc1cc(NC(=O)CSc2nccn2-c2ccc(Cl)cc2)no1`: 106%; for `Cc1ccc2[nH]c(=O)c(CN(CCCO)S(=O)(=O)c3c(C)ccc4nsnc34)cc2c1`: 96.8%; for `Cc1ccc(S(=O)(=O)C2(C(=O)N3CCCCCC3)CC2)cc1`: 107%.
Still for that read-out and setting: the same measure for `COc1cc(CN2CCSCC2)cc(OC)c1OC`: 109%.
Consider `CCOc1ccc(-c2nc(S(=O)(=O)c3ccccc3)c(NCc3cccnc3)o2)cc1`, for which the viability was 97.6%.
Consider `CC(=O)Nc1ccc(NS(=O)(=O)c2ccc(Cl)c(C(=O)O)c2)cc1`, for which the viability was 103%.
Same read-out and setting: under `CC(=O)CCc1ccc(OCCCCn2cncn2)cc1` stands 92.9%; under `CCCC(=O)Nc1ccc(NC(=O)c2ccccc2OC)cn1`, 92.9%.
With `CCOC(=O)c1[nH]c(C)c(C(=O)Nc2ccccc2F)c1C`, the viability is 16.1% (active).
The same measure, in the same setting: under `COc1ccccc1C(=O)N1CCN(CCc2ccccc2)CC1` stands 103%.
Regarding `CCN1CCN(c2c(Cl)cccc2NC(=O)c2ccc3c(c2)OCCO3)CC1`, the viability is 81.7%.
Still for that read-out and setting: under `COc1ccccc1NS(=O)(=O)c1ccc(OC)c(OC)c1` stands 99.8%; under `CN(C(=O)c1ccc(S(=O)(=O)NC2CCCC2)cc1)C1CCCCC1`, 102%; under `C/C(N)=C(/C#N)C(=O)COC(=O)c1cc(S(=O)(=O)N2CCCCC2)ccc1C`, 95.8%.
Same read-out and setting: under `CC(=O)Nc1ccc(-c2cc3ccccc3o2)cc1` stands 95.9%; under `CCN(CC)S(=O)(=O)c1ccc2oc(C(=O)O)c(C)c2c1`, 103%.
The same measure, in the same setting: the same measure for `CCn1c(=O)cc(SCC(=O)Nc2ccc3c(c2)OCO3)c2ccccc21`: 87.9%; for `CN(C(=O)c1ccncc1)C1CC(C)(C)N(O)C(C)(C)C1`: 92.3%.
With `CCCC(=O)Nc1ccccc1NC(=O)CN(C)S(=O)(=O)c1ccc(C)cc1`, the viability was 98.9%.
On the same count and under the same terms, the same measure for `Cn1c(=O)cc(OCC(=O)NCCCN2CCN(Cc3ccccc3)CC2)c2ccccc21`: 103%.
For the molecule `CCNC(=O)C1CC(=O)N(Cc2ccc3c(c2)OCO3)C(=Nc2ccc(OCC)cc2)S1` (stereo not given), the viability was 66.1%.
Still for that read-out and setting: under `Cc1cc(-c2ccccc2)nc2cc(C(N)=O)nn12` stands 96%; under `Cc1ccc(C)c(-n2c(Cc3cc(=O)[nH]c(=O)[nH]3)nnc2SCC(=O)NCc2ccco2)c1`, 102%.
Consider `Cn1c(C(=O)NCCC2=CCCCC2)cc2c(=O)n3ccccc3nc21`, for which the viability is 96.1%.
On to `O=C1CCC(c2ccccc2)N1C(=O)c1cccnc1` (stereo not given), for which the viability is 98.8%.
Same read-out and setting: the same measure for `Cc1ccc(-n2nnnc2SCC(=O)N2CCc3ccccc3C2)cc1`: 82.1%; for `COC(=O)c1oc2ccc(OC)cc2c1N`: 100%.
Still for that read-out and setting: the same measure for `O=C(C1CCC(CNS(=O)(=O)c2cccc3cccnc23)CC1)N1CCCC1` (stereo not given): 99.9%; for `FC(F)(F)C(F)(F)C(F)(F)c1nnc2ccc(N3CCOCC3)nn12`: 83.7%.
